The source made the active and inactive calls. The rule behind the calls is not given here.
Assays:
Bel-7402 [1] = assay: Cell cycle arrest in human Bel7402 cells assessed as G2/G1 phase ratio level at 0.8 uM after 48 hrs by propidium iodide staining-based flow cytometric analysis (reference value: 1.82%); format: functional
Method in brief: (§1)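 Bel-7402 cells were seeded in 6-well plates and grown 24 h at 37 °C. Compound in DMSO was added in triplicate, with DMSO-only controls, for 48 h. Cells were then centrifuged, fixed in 70% ethanol at 4 °C and stained with propidium iodide. DNA content was measured by flow cytometry to give cell-cycle phase distribution.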

Bel-7402 [2] = assay: Induction of mitochondrial membrane potential loss in human Bel7402 cells at 0.4 uM after 48 hrs by JC-1 dye-based flow cytometric analysis (reference value: 7.20%); format: functional
Method in brief: (§2)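 Bel-7402 cells were exposed in triplicate for 48 h to compound or vehicle. Cells were washed with PBS and stained with JC-1 in the dark. The fraction of cells with collapsed versus intact mitochondrial membrane potential was counted by flow cytometry.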

Bel-7402 [3] = assay: Induction of apoptosis in human Bel7402 cells assessed as late apoptotic cells at 0.4 uM after 24 hrs by Annexin V-FITC/propidium iodide staining-based flow cytometric analysis (reference value: 0.96%); format: functional
Bel-7402 [4] = assay: Induction of mitochondrial membrane potential loss in human Bel7402 cells at 0.8 uM after 48 hrs by JC-1 dye-based flow cytometric analysis (reference value: 7.20%); format: functional; method in brief: as §2
HL-60 = assay: Antiproliferative activity against human HL60 cells after 72 hrs by MTT assay; format: functional, cell-based; conditions: HL-60, 72 h
Method in brief: (§3)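 MTT assay with 72 h exposure to graded concentrations in triplicate. MTT solution then DMSO were added, followed by 10 min at room temperature, with absorbance read at 490 nm. IC50 is reported as the mean of three independent experiments. 5-FU served as positive control.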

Bel-7402 [5] = assay: Cell cycle arrest in human Bel7402 cells assessed as G2/G1 phase ratio level at 1.2 uM after 48 hrs by propidium iodide staining-based flow cytometric analysis (reference value: 1.82%); format: functional; method in brief: as §1
Bel-7402 [6] = assay: Cell cycle arrest in human Bel7402 cells assessed as accumulation of cells at G2 phase at 0.8 uM after 48 hrs by propidium iodide staining-based flow cytometric analysis (reference value: 23.53%); format: functional; method in brief: as §1
Bel-7402 [7] = assay: Cell cycle arrest in human Bel7402 cells assessed as accumulation of cells at S phase at 1.2 uM after 48 hrs by propidium iodide staining-based flow cytometric analysis (reference value: 12.92%); format: functional; method in brief: as §1
Bel-7402 [8] = assay: Induction of apoptosis in human Bel7402 cells assessed as late apoptotic cells at 1.2 uM after 24 hrs by Annexin V-FITC/propidium iodide staining-based flow cytometric analysis (reference value: 0.96%); format: functional
Bel-7402 [9] = assay: Induction of apoptosis in human Bel7402 cells assessed as upregulation of Bax expression after 48 hrs by Western blot analysis; format: functional, cell-based
Method in brief: (§4)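 Bel-7402 cells were treated in triplicate for 48 h at 0, 0.4, 0.8 and 1.2 µM. Protein content of lysates was determined, then lysates were run on 10% SDS-PAGE and transferred to nitrocellulose. Membranes were blocked with 5% fat-free milk, probed with monoclonal antibodies and detected by ECL chemiluminescence.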

Bel-7402 [10] = assay: Induction of apoptosis in human Bel7402 cells assessed as necrotic cells at 1.2 uM after 24 hrs by Annexin V-FITC/propidium iodide staining-based flow cytometric analysis (reference value: 11.96%); format: functional
Bel-7402 [11] = assay: Induction of apoptosis in human Bel7402 cells assessed as late apoptotic cells at 0.8 uM after 24 hrs by Annexin V-FITC/propidium iodide staining-based flow cytometric analysis (reference value: 0.96%); format: functional
Bel-7402 [12] = assay: Induction of mitochondrial membrane potential in human Bel7402 cells after 48 hrs by JC-1 dye-based flow cytometric analysis; format: functional, cell-based; method in brief: as §2
Bel-7402 [13] = assay: Induction of apoptosis in human Bel7402 cells after 24 hrs by Annexin V-FITC/propidium iodide staining-based flow cytometric analysis; format: functional, cell-based
Bel-7402 [14] = assay: Cell cycle arrest in human Bel7402 cells assessed as accumulation of cells at G2 phase at 0.4 uM after 48 hrs by propidium iodide staining-based flow cytometric analysis (reference value: 23.53%); format: functional; method in brief: as §1
PC-3 = assay: Antiproliferative activity against human PC3 cells after 72 hrs by MTT assay; format: functional, cell-based; conditions: PC-3, 72 h; method in brief: as §3
Bel-7402 [15] = assay: Cell cycle arrest in human Bel7402 cells assessed as G2/G1 phase ratio level at 0.4 uM after 48 hrs by propidium iodide staining-based flow cytometric analysis (reference value: 1.82%); format: functional; method in brief: as §1
Bel-7402 [16] = assay: Induction of apoptosis in human Bel7402 cells assessed as necrotic cells at 0.8 uM after 24 hrs by Annexin V-FITC/propidium iodide staining-based flow cytometric analysis (reference value: 11.96%); format: functional
Bel-7402 [17] = assay: Cell cycle arrest in human Bel7402 cells assessed as accumulation of cells at G1 phase at 1.2 uM after 48 hrs by propidium iodide staining-based flow cytometric analysis (reference value: 63.55%); format: functional; method in brief: as §1
Bel-7402 [18] = assay: Induction of apoptosis in human Bel7402 cells assessed as upregulation of caspase3 expression after 48 hrs by Western blot analysis; format: functional, cell-based; method in brief: as §4
Bel-7402 [19] = assay: Cell cycle arrest in human Bel7402 cells assessed as accumulation of cells at S phase at 0.4 uM after 48 hrs by propidium iodide staining-based flow cytometric analysis (reference value: 12.92%); format: functional; method in brief: as §1
Bel-7402 [20] = assay: Induction of apoptosis in human Bel7402 cells assessed as early apoptotic cells at 0.8 uM after 24 hrs by Annexin V-FITC/propidium iodide staining-based flow cytometric analysis (reference value: 1.07%); format: functional
Bel-7402 [21] = assay: Antiproliferative activity against human Bel7402 cells after 72 hrs by MTT assay; format: functional, cell-based; conditions: Bel-7402, 72 h; method in brief: as §3
Bel-7402 [22] = assay: Induction of apoptosis in human Bel7402 cells assessed as downregulation of Bcl2 expression after 48 hrs by Western blot analysis; format: functional, cell-based; method in brief: as §4
Bel-7402 [23] = assay: Cell cycle arrest in human Bel7402 cells assessed as accumulation of cells at G1 phase at 0.4 uM after 48 hrs by propidium iodide staining-based flow cytometric analysis (reference value: 63.55%); format: functional; method in brief: as §1
Bel-7402 [24] = assay: Induction of apoptosis in human Bel7402 cells assessed as necrotic cells at 0.4 uM after 24 hrs by Annexin V-FITC/propidium iodide staining-based flow cytometric analysis (reference value: 11.96%); format: functional
Bel-7402 [25] = assay: Induction of apoptosis in human Bel7402 cells assessed as upregulation of p53 expression after 48 hrs by Western blot analysis; format: functional, cell-based; method in brief: as §4
Bel-7402 [26] = assay: Induction of apoptosis in human Bel7402 cells assessed as nuclear disintegration at 0.4 to 1.2 uM after 48 hrs by Hoechst […] staining-based fluorescent microscopic analysis; format: functional, cell-based
Method in brief: (§5)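 Bel-7402 cells were seeded in 6-well plates in 2 mL medium and grown 24 h. Compound was then added for 48 h, with a vehicle control. Nuclei were stained with Hoechst 33258 and examined by fluorescence microscopy for chromatin condensation and nuclear disintegration.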

Bel-7402 [27] = assay: Induction of apoptosis in human Bel7402 cells assessed as chromatin condensation at 0.4 to 1.2 uM after 48 hrs by Hoechst […] staining-based fluorescent microscopic analysis; format: functional, cell-based; method in brief: as §5

C=C1C(=O)[C@@]23C(=O)O[C@H]4CCC(C)(C)[C@H]5[C@H](O)OC[C@@]45[C@@H]2CC[C@@H]1[C@H]3OC(=O)c1ccc(N(CCCl)CCCl)cc1
Ratio (Bel-7402 [1]): 1.85 | Activity (Bel-7402 [2]): 14.38% | Activity (Bel-7402 [3]): 7.07% | Activity (Bel-7402 [4]): 20.93% | IC50 (HL-60): 7.83 µM | Ratio (Bel-7402 [5]): 1.84 | Activity (Bel-7402 [6]): 15.87% | Activity (Bel-7402 [7]): 14.59% | Activity (Bel-7402 [8]): 19.39% | Activity (Bel-7402 [9]): Dose-dependent effect | Activity (Bel-7402 [10]): 4.33% | Activity (Bel-7402 [11]): 11.31% | Activity (Bel-7402 [12]): Dose-dependent effect | Activity (Bel-7402 [13]): Dose-dependent effect | Activity (Bel-7402 [14]): 18.15% | IC50 (PC-3): 3.97 µM | Ratio (Bel-7402 [15]): 1.84 | Activity (Bel-7402 [16]): 4.23% | Activity (Bel-7402 [17]): 72.09% | Activity (Bel-7402 [18]): Dose-dependent effect | Activity (Bel-7402 [19]): 15.15% | Activity (Bel-7402 [20]): 24.22% | IC50 (Bel-7402 [21]): 0.77 µM | Activity (Bel-7402 [22]): Dose-dependent effect | Activity (Bel-7402 [23]): 66.71% | Activity (Bel-7402 [24]): 8.38% | Activity (Bel-7402 [25]): Dose-dependent effect | Activity (Bel-7402 [26]): Active | Activity (Bel-7402 [27]): Active
